Data reported in ChEMBL document CHEMBL1156229, “Pharmacophore development and application toward the identification of novel, small-molecule autotaxin inhibitors” (J Med Chem, 2010).

Biological target: Autotaxin (Homo sapiens, UniProt Q13822)
Assay: Inhibition of human recombinant C-terminal FLAG-tagged autotaxin expressed in baculovirus-infected Sf9 cells assessed as FS-3 hydrolysis at 10 uM relative to control
How it was run: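 Single-dose screen: inhibitor 10 μM final, purified recombinant human ATX 8.3 nM, FS-3 1 μM, fatty acid free BSA 30 μM in Tris pH 8 buffer (1 mM MgCl2, 1 mM CaCl2, 3 mM KCl, 140 mM NaCl), 37 °C. Fluorescence (ex 485/em 538) read every 2 min; percent activity vs vehicle after no-ATX subtraction at 1 h; mean ± SD of three wells.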

Row | Structure (SMILES) | inhibition [%]
1 | CCOc1cc(-c2ccc(/N=N/c3c(S(=O)(=O)O)cc4ccc(N)cc4c3O)cc2)ccc1/N=N/c1c(S(=O)(=O)O)cc2ccc(N)cc2c1O | 39
2 | O=C(Nc1ccc2cc(S(=O)(=O)O)cc(S(=O)(=O)O)c2c1)Nc1ccc2cc(S(=O)(=O)O)cc(S(=O)(=O)O)c2c1 | 0
3 | Cc1ccc(C(=O)Nc2ccc(S(=O)(=O)[O-])c3cc(S(=O)(=O)O)cc(S(=O)(=O)[O-])c23)cc1NC(=O)c1cccc(NC(=O)Nc2cccc(C(=O)Nc3cc(C(=O)Nc4ccc(S(=O)(=O)O)c5cc(S(=O)(=O)O)cc(S(=O)(=O)O)c45)ccc3C)c2)c1.Cc1ccc(C)c2c1c(NCCCCCCNc1cc(C)[n+](C)c3c(C)ccc(C)c13)cc(C)[n+]2C | 6
4 | O=S(=O)(O)c1ccc(/N=N/Nc2ccc(S(=O)(=O)O)cc2)cc1 | 1
5 | CC(=O)Nc1cc(S(=O)(=O)O)cc2cc(S(=O)(=O)O)c(/N=N/c3ccc(C(=O)Nc4ccc(S(=O)(=O)O)cc4)cc3)c(O)c12 | 17
6 | Nc1ccc(C(=O)Nc2ccc(C(=O)Nc3ccc(/C=C/c4ccc(NC(=O)c5ccc(N)cc5)cc4S(=O)(=O)O)c(S(=O)(=O)O)c3)cc2)cc1 | 0
7 | O=C(Nc1ccc2cc(S(=O)(=O)O)cc(O)c2c1)Nc1ccc2cc(S(=O)(=O)O)cc(O)c2c1 | -6
8 | Nc1ccc2c(O)c(/N=N/c3ccc4c(O)cc(S(=O)(=O)O)cc4c3)c(S(=O)(=O)O)cc2c1 | 30
9 | O=C(Nc1ccc(S(=O)(=O)O)cc1)c1ccc(/N=N/c2cc(S(=O)(=O)O)c3ccccc3c2O)cc1 | 1
10 | O=C(O)c1ccccc1-c1c2cc/c(=N\c3ccccc3)cc-2oc2cc(Nc3ccc(S(=O)(=O)O)cc3)ccc12 | 27
11 | N=C(N/N=C/c1ccccc1S(=O)(=O)O)C(=N)N/N=C/c1ccccc1S(=O)(=O)O | 5
12 | Cc1ccc(Nc2cccc3c2C(=O)c2cccc(Nc4ccc(C)c(S(=O)(=O)O)c4)c2C3=O)cc1S(=O)(=O)O | 4
13 | O=C(N/N=C/c1ccccc1S(=O)(=O)O)N/N=C/c1ccccc1S(=O)(=O)O | -5
14 | Nc1cccc(/N=N/c2c(S(=O)(=O)O)cc3cc(Nc4ccc5c(O)c(/N=N/c6cccc(N)c6)c(S(=O)(=O)O)cc5c4)ccc3c2O)c1 | 33
15 | O=C(Nc1ccc2c(O)c(/N=N/c3ccccc3)c(S(=O)(=O)O)cc2c1)Nc1ccc2c(O)c(/N=N/c3ccccc3)c(S(=O)(=O)O)cc2c1 | 23
16 | COc1cc(/N=N/c2ccc(/N=N/c3cc(S(=O)(=O)O)ccc3S(=O)(=O)O)c(C)c2)c(C)cc1/N=N/c1ccc(NC(=O)c2ccc(N)cc2)cc1C | 39
17 | O=C1c2ccc(S(=O)(=O)O)cc2C(=O)c2c(Nc3ccccc3)ccc(Nc3ccc(S(=O)(=O)O)cc3)c21 | 6
18 | Nc1cc(C(=O)Nc2ccc(S(=O)(=O)O)cc2)ccc1C(=O)Nc1ccc(S(=O)(=O)O)cc1 | -2
19 | Cc1cc(/N=N/c2ccc(/C=C/c3ccc(/N=N/c4cc(C)c(N)c(/N=N/c5ccc(S(=O)(=O)O)cc5)c4N)cc3S(=O)(=O)O)c(S(=O)(=O)O)c2)c(N)c(/N=N/c2ccc(S(=O)(=O)O)cc2)c1N | 35
20 | O=C(N/N=C/c1ccc(O)c(S(=O)(=O)O)c1)N/N=C/c1ccc(O)c(S(=O)(=O)O)c1 | 6
21 | CC(=O)Nc1cc(S(=O)(=O)O)cc2cc(S(=O)(=O)O)c(/N=N/c3ccc(C(=O)Nc4ccc5cc(S(=O)(=O)O)ccc5c4)cc3)c(O)c12 | 29
22 | O=C(N/N=C/c1ccc(O)c(S(=O)(=O)O)c1)C(=O)N/N=C/c1ccc(O)c(S(=O)(=O)O)c1 | 5
23 | Nc1ccc(C(=O)Nc2cccc(C(=O)Nc3ccc4c(O)c(/N=N/c5ccc(/N=N/c6ccc(S(=O)(=O)O)cc6)cc5)c(S(=O)(=O)O)cc4c3)c2)cc1 | 39
24 | O=C(Nc1ccccc1)C(=N/Nc1cc(S(=O)(=O)O)ccc1O)/N=N/c1cc(S(=O)(=O)O)ccc1O | 0
25 | O=C(N/N=C/c1ccccc1S(=O)(=O)O)C(=O)N/N=C/c1ccccc1S(=O)(=O)O | -2
26 | O=S(=O)(O)c1ccc(O)c(/N=N/C=N/Nc2cc(S(=O)(=O)O)ccc2O)c1 | -1
27 | O=C(Nc1ccc2c(O)cc(S(=O)(=O)O)cc2c1)c1ccc([N+](=O)[O-])cc1 | 12
